# High-throughput results from PubChem.
# ERp5 inh: inhibitors of human ERp5 | Q15084 | ERp5 insulin aggregation, absorbance 650 nm, 90 min | inhibition, % at 9.99 µM | hit rate 0.05% among 350,000 | AID 651711;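 active = mean replicate inhibition above about 25%, with every replicate also reaching it, limit read from the data, passing the limit was not always enough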
# Target sequence (Q15084 whole entry, looked up): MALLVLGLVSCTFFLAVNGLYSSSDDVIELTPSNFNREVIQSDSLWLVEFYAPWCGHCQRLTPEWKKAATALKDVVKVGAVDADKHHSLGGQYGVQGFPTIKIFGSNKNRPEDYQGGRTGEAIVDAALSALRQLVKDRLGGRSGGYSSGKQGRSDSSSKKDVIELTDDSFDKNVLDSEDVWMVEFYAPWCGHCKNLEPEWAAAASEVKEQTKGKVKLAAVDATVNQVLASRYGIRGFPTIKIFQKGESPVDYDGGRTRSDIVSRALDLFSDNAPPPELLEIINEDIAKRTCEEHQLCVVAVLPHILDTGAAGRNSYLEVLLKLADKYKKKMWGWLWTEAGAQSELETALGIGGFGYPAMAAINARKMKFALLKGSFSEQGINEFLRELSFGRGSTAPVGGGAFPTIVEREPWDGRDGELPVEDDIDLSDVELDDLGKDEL
# Env fusion inh: blocks HIV Env-driven cell-cell fusion. HeLa-JRFL Env/CEM21 cell fusion, luciferase. hit rate 1.1% among 360,000. inhibition, % at 12.3 µM;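 active = mean replicate inhibition score of at least 50 and every replicate individually at or above 50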
# INS-1E GSIS act: primary screen for activators of insulin secretion dependent on glucose, INS-1E cells, GLuc reporter luminescence | INS-1E GLuc reporter insulin secretion, 2-3 h | hit rate 0.61% among 370,000 | AID 743287 | activation, % at 16.6 µM;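 active = lowest replicate activation of at least 40%, so every replicate reaches that level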
# PDI turbidity: blocks human protein disulfide isomerase activity. PDI insulin aggregation turbidity, A650, 90 min. P07237. hit rate 0.052% among 350,000. inhibition, % at 10 µM;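 active = mean inhibition across replicates of 30% or more, whatever share of single replicates reach that level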
# FN deposit inh: fibronectin deposition inhibition; inhibition, % at 12.6 µM; hit rate 0.086% among 350,000; AID 743247; AH1F fibroblasts, Alexa488-fibronectin deposition fluorescence, overnight;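 active = mean inhibition across replicates of 30% or more, regardless of how many single replicates reach that level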
#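 Assay system: AH1F fibroblasts assembling fluorescent fibronectin matrix; Amount: 10000 AH1F cells per well; Buffer or medium: DMEM, 2% serum; Probe or stimulus: Alexa488-fibronectin, 24 nM final in well; Doses: single compound dose, delivered by pin transfer; Incubation: 1 h adhesion, overnight exposure; Measured by: fluorescence 485/525 nm; Read-out: fibronectin deposition inhibition.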
# A number is an active result; - = inactive; ? = inconclusive; . = not tested or not shown; [ ] = dose if it differs, or a comment. An excerpt weighted towards active compounds, which were near 1.4% of everything screened.
SMILES,ERp5 inh,Env fusion inh,INS-1E GSIS act,PDI turbidity,FN deposit inh
Cc1nc2ccccc2n1CC(=O)NN,-,-,-,-,-
CCn1c(=O)c2c(nc3n2CCCN3CCc2ccccc2)n(C)c1=O,.,.,.,-,.
COc1ccc(NC(=O)N(C)C[C@H]2Oc3ccc(NC(=O)Cc4cn(C)c5ccccc45)cc3C(=O)N([C@H](C)CO)C[C@@H]2C)cc1,-,-,-,.,.
S=C(NCCCN1CCOCC1)N1CCN(c2nc(-c3ccc(Cl)cc3)cs2)CC1,-,75,-,-,-
CCNC(=O)Nc1ccc2c(c1)C(=O)N(C)[C@H]1CC[C@@H](CC(=O)NCC3CC3)O[C@H]1CO2,.,-,-,.,-
CO[C@H]1CN(C)C(=O)c2ccc(NC(=O)NC(C)C)cc2OC[C@@H](C)N(Cc2ccc(-c3ccccn3)cc2)C[C@H]1C,-,.,-,.,-
CCNC(=O)[C@H]1[C@H](CO)[C@H]2Cn3c(ccc(/C=C/c4ccccc4)c3=O)[C@@H]1N2C(C)=O,-,.,-,.,.
CC(NCC(O)COCCC12CC3CC(CC(C3)C1)C2)c1ccccc1 (stereo not given),-,73.4,167.0,-,-
COc1ccc(S(=O)(=O)N(C)C[C@@H]2Oc3ccc(NC(=O)CCN4CCOCC4)cc3CC(=O)N([C@H](C)CO)C[C@@H]2C)cc1,-,-,-,.,-
CCCCCCCCN1C(=O)[C@@H](CC(=O)NCc2cccs2)C[C@@]2(C(=O)OC)C1=C[C@H](C(C)(C)C)O[C@@H]2C,-,?,-,.,-
CCC(C)(C)NC(=O)C(c1ccc(C)cc1)N(CC1CCCO1)C(=O)c1csnn1 (stereo not given),-,72.3,-,-,-
CCCCCCSc1cc(-c2nc3cnccn3c2NCCCC)ccc1OC,-,.,108,-,.
COc1ccc(CNC(=O)N(C)C[C@H]2OCc3ccccc3-c3c(n(C)c4ccccc34)C(=O)N([C@H](C)CO)C[C@@H]2C)cc1,-,67.6[16.7 µM],-,.,-
CCOC(=O)c1ccc2c(c1)sc(=NC(=O)c1ccco1)n2CCOC,.,-,64.7,-,-
CC(C)C(NS(=O)(=O)c1ccc2c(c1)C(C)(C)C(=O)N2C)C(=O)NCc1ccccc1Cl (stereo not given),-,62.4,.,-,-
CCOc1ccccc1C(=O)NCC(=O)NNC(=O)CN(C)S(=O)(=O)c1ccc(Cl)cc1,-,69,-,-,-
Cc1ccc(S(=O)(=O)N(C)C[C@@H]2Oc3ccc(NS(=O)(=O)c4ccc(Cl)cc4)cc3CC(=O)N([C@H](C)CO)C[C@@H]2C)cc1,-,56.0[16.7 µM],-,.,.
COc1ccc(S(=O)(=O)N(C)C[C@H]2Oc3ccc(NC(=O)NC4CCCCC4)cc3C(=O)N([C@H](C)CO)C[C@H]2C)cc1,-,.,-,.,-
CCCCCc1cc(=O)oc2c(C(CCN3CCCC(C)C3)c3ccc(OC)cc3)c(OC)cc(OC)c12 (stereo not given),-,-,339.0,-,-
COc1ccccc1[C@@H]1C(c2ccc(F)cc2)=NN(c2ccccc2)[C@H]1C(=O)N1CCOC1=O,-,82.1,.,-,-
O=C(Nc1cccc(S(=O)(=O)C(F)(F)F)c1)[C@@H]1O[C@H](CO)[C@@H](O)[C@H]1O,-,-,43,-,-
COc1ccccc1-c1ccc2c(c1)C(C)(Cc1cccc(F)c1)C(=O)N2 (stereo not given),-,73.2,-,-,-
CC1=C(C(=O)OCc2ccc3c(c2)OCO3)C(c2ccccc2OCc2ccccc2)NC(=O)N1 (stereo not given),.,61,-,-,-
COC(=O)[C@@]1(Cc2ccc(F)cc2)[C@H]2c3cc(C(=O)N(C)C)n(CCO)c3C[C@H]2CN1C(=O)c1ccccc1,-,80.3,-,.,.
CNC[C@@H]1Oc2ncc(-c3ccc(OC)cc3)cc2C(=O)N([C@@H](C)CO)C[C@H]1C,-,-,-,.,-
SMILES,ERp5 inh,Env fusion inh,INS-1E GSIS act,PDI turbidity,FN deposit inh
COc1ccc(OCC(=O)Nc2cc(-c3nn(C)c(=O)c4ccccc34)ccc2OC)cc1,.,85.8,.,-,-
O=C(CSc1nc2ccccc2c(=O)n1-c1ccc(F)cc1F)Nc1ccc2c(c1)CCC2,-,-,-,-,.
CCCCc1c(-c2ccccc2)ncn1CCc1ccccc1OC,-,-,-,.,-
CCC(=O)N1C[C@H](C)[C@H](OC)CN(C)C(=O)c2cc(NC(=O)c3ccc(F)cc3)ccc2OC[C@H]1C,-,-,-,.,-
OC[C@@H]1[C@H](c2ccc(-c3cccnc3)cc2)[C@H]2CN(Cc3ccccn3)CCCCN12,-,.,-,.,-
CCCC(=O)Nc1ccc2c(c1)OC[C@@H](C)N(C(=O)CN(C)C)C[C@H](C)[C@@H](OC)CN(C)C2=O,-,59[16.7 µM],-,.,-
